ChEMBL document CHEMBL4382237, “Design, Synthesis, and Biological Evaluation of 2-Nitroimidazopyrazin-one/-es with Antitubercular and Antiparasitic Activity” (J Med Chem, 2018)
In brackets after ≈: the same amount, converted by molar mass.

Key:
[1] = test system: Trypanosoma brucei brucei; experiment: Antiparasitic activity against bloodstream form of Trypanosoma brucei brucei strain 427 after 48 hrs by resazurin dye-based assay; format: functional, organism-based; settings: strain 427, 48 h
Entamoeba histolytica = experiment: Antiparasitic activity against Entamoeba histolytica HM-1:IMSS trophozoites after 24 to 48 hrs by CellTiter-Glo luminescent cell viability assay; format: functional, organism-based
In short: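 Axenic trophozoites were kept in TYI-S-33 with penicillin (100 U/mL) and streptomycin (100 µg/mL) and harvested in log phase. 5000 parasites per well were exposed to a final 8-point two-fold series of 0.39–50 µM, from 10 mM DMSO stocks. Plates were incubated 24–48 h at 37 °C under anaerobic conditions. ATP luminescence viability was read in triplicate. Percent inhibition is given at the highest concentration tested.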

[2] = test system: Mycobacterium tuberculosis; experiment: Antibacterial activity against non-replicating Mycobacterium tuberculosis H37Rv after 5 days under hypoxic condition by resazurin dye-based fluorescence assay; format: functional; settings: 120 h
In short: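 Same H37Rv inoculum (OD600 0.001, ~2 x 10^4 CFU/mL) in 7H9S with serially diluted compound. Plates held 5 days at 0.1% oxygen, then resazurin plus Tween-80 added.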

physchem [3] = settings: water
physchem [4] = settings: PBS, pH 7.4
[5] = test system: Mycobacterium tuberculosis; experiment: Antibacterial activity against Mycobacterium tuberculosis H37Rv after 5 days under normoxic condition by resazurin dye-based fluorescence assay; format: functional, organism-based; settings: for IC50: Mycobacterium tuberculosis, H37Rv, 120 h
In short: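 H37Rv grown in 7H9/ADC/glycerol/Tyloxapol to mid-exponential phase, diluted to OD600 0.001 (~2 x 10^4 CFU/mL) in 7H9S with serially diluted compound. Incubated 5 days at 37 °C, then resazurin and Tween-80 added. Fluorescence (ex 530/em 590 nm) read after 24 h, normalised to no-drug and no-bacteria wells.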

Giardia intestinalis = experiment: Antiparasitic activity against Giardia lamblia WB trophozoites after 24 to 48 hrs by CellTiter-Glo luminescent cell viability assay; settings: Giardia duodenalis
HEK293 = experiment: Cytotoxicity against HEK293 cells after 24 hrs by resazurin dye-based fluorescence assay; format: cell-based; settings: human, hek293, 24 h
In short: (§1)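 HEK293 (3000/well) and HepG2 (5000/well) were grown 24 h in DMEM with 10% FBS at 37 °C, 5% CO2. Cells were then exposed 24 h to a dilution series up to 100 µM (0.5% DMSO). 5 µM resazurin was added for 2 h, read at ex 560/em 590. 1% Triton X-100 served as lysis control. CC50 was derived from the curves.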

Acinetobacter baumannii = experiment: Antibacterial activity against Acinetobacter baumannii ATCC 19606 by broth microdilution assay; format: functional; settings: ATCC 19606 = CIP 70.34 = JCM 6841
In short: (§2)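 Broth microdilution run essentially per an earlier report. MIC taken as the lowest concentration with no visible growth. Replicates typically agreed within one 2-fold dilution. The median MIC is reported, with a range where the median fell between two tested concentrations.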

Staphylococcus aureus = experiment: Antibacterial activity against methicillin-resistant Staphylococcus aureus ATCC […] by broth microdilution assay; format: functional
Cryptococcus neoformans = experiment: Antifungal activity against Cryptococcus neoformans H99 ATCC […] broth microdilution assay; format: functional; settings: var. grubii H99 ATCC 208821; in short: as §2
Pseudomonas aeruginosa = experiment: Antibacterial activity against Pseudomonas aeruginosa ATCC 27853 by broth microdilution assay; format: functional; in short: as §2
Candida albicans = experiment: Antifungal activity against Candida albicans ATCC 90028 by broth microdilution assay; format: functional; in short: as §2
Klebsiella pneumoniae = experiment: Antibacterial activity against Klebsiella pneumoniae 700603 by broth microdilution assay; format: functional; in short: as §2
Escherichia coli = experiment: Antibacterial activity against Escherichia coli ATCC 25922 by broth microdilution assay; format: functional; in short: as §2
HepG2 = experiment: Cytotoxicity against human HepG2 cells after 24 hrs by resazurin dye-based fluorescence assay; format: cell-based; settings: hepg2, 24 h; in short: as §1
[6] = test system: Mycobacterium tuberculosis; experiment: Antibacterial activity against Mycobacterium tuberculosis H37Rv assessed as inhibition of bacterial growth at 32 ug/ml after 5 days under normoxic condition by resazurin dye-based fluorescence assay relative to control; format: functional; settings: 120 h, read-out: GI
[7] = test system: Trypanosoma brucei brucei; experiment: Antiparasitic activity against bloodstream form of Trypanosoma brucei brucei strain 427 assessed as inhibition of parasitic growth at 40 uM after 48 hrs by resazurin dye-based assay relative to control; format: functional; settings: strain 427, 48 h, read-out: GI
[8] = Apparent permeability across apical to basolateral side in human Caco2 cells assessed as mean drug recovery at 2 uM after 2 hrs by lucifer yellow dye-based LC-MS/MS analysis; settings: caco-2, 2 h
[9] = Metabolic stability in human liver microsomes assessed as parent compound remaining at 3 uM after 2 hrs by LC-MS/MS analysis
[10] = Metabolic stability in CD-1 mouse liver microsomes assessed as parent compound remaining at 3 uM after 2 hrs by LC-MS/MS analysis
Clostridioides difficile = experiment: Antibacterial activity against Clostridium difficile 630 ATCC BAA-1382 by broth microdilution assay; format: functional; in short: as §2
[11] = Metabolic stability in human plasma assessed as parent compound remaining at 3 uM after 2 hrs by LC-MS/MS analysis
[12] = Metabolic stability in CD-1 mouse plasma assessed as parent compound remaining at 3 uM after 2 hrs by LC-MS/MS analysis

| Structure (SMILES) | IC50 ([1]; read-out: IC50) [µM] | IC50 ([1]; read-out: pIC50 (converted)) [µM] | IC50 (Entamoeba histolytica; read-out: IC50) [µM] | MIC [2] [µg/mL] | MIC [5] [µg/mL] | IC50 (Giardia intestinalis) [µM] | IC50 (Giardia intestinalis; read-out: pIC50 (converted)) [µM] | CC50 (HEK293) [µM] | MIC (Acinetobacter baumannii) [µg/mL] | MIC (Staphylococcus aureus) [µg/mL] | MIC (Cryptococcus neoformans) [µg/mL] | MIC (Pseudomonas aeruginosa) [µg/mL] | MIC (Candida albicans) [µg/mL] | MIC (Klebsiella pneumoniae) [µg/mL] | MIC (Escherichia coli) [µg/mL] | CC50 (HepG2) [µM] | also measured |
| --- | --- | --- | --- | --- | --- | --- | --- | --- | --- | --- | --- | --- | --- | --- | --- | --- | --- |
| O=c1[nH]c(-c2ccccc2)cn2cc([N+](=O)[O-])nc12 | 0.22 | 0.2 | > 25 | > 32 | >32 | 10 | 10 | – | – | – | – | – | – | – | – | – | IC50 (Entamoeba histolytica; read-out: pIC50 (converted)): > 25.1 µM; solubility kinetic at 24 h, 200 µM (physchem [3]): 27 µM (≈ 6.92 µg/mL); solubility kinetic at 24 h, 200 µM (physchem [4]): 17 µM (≈ 4.36 µg/mL) |
| O=c1c2nc([N+](=O)[O-])cn2ccn1Cc1ccccn1 | 9.7 | 10 | – | > 32 | >32 | 14 | 15.8 | > 100 | > 32 | > 32 | > 32 | > 32 | > 32 | > 32 | > 32 | > 100 | solubility kinetic at 24 h, 200 µM (physchem [3]): 176 µM (≈ 47.7 µg/mL); solubility kinetic at 24 h, 200 µM (physchem [4]): 184 µM (≈ 49.9 µg/mL) |
| O=c1c2nc([N+](=O)[O-])cn2ccn1CCc1ccc(OC(F)(F)F)cc1 | – | – | – | > 32 | – | 1.6 | 1.58 | > 100 | > 32 | > 32 | > 32 | > 32 | > 32 | > 32 | > 32 | > 100 | inhibition of growth at 32 µg/mL [6]: 70%; IC50 [5]: 8 µM; inhibition of growth at 40 µM [7]: 44% |
| O=[N+]([O-])c1cn2ccnc(OCCc3ccc(OC(F)(F)F)cc3)c2n1 | – | – | 7.8 | > 32 | >32 | 5.2 | 5.01 | > 100 | > 32 | > 32 | > 32 | > 32 | > 32 | > 32 | > 32 | > 100 | – |
| Cc1ccc(CCn2ccn3cc([N+](=O)[O-])nc3c2=O)cc1 | > 40 | > 39.8 | – | > 32 | – | 3.2 | 3.16 | > 100 | > 32 | > 32 | > 32 | > 32 | > 32 | > 32 | > 32 | > 100 | inhibition of growth at 32 µg/mL [6]: 78%; IC50 [5]: 4 µM |
| O=C(Cn1ccn2cc([N+](=O)[O-])nc2c1=O)N1CCOCC1 | 4.1 | 3.98 | – | > 32 | >32 | > 50 | > 50.1 | > 100 | > 32 | > 32 | > 32 | > 32 | > 32 | > 32 | > 32 | > 100 | – |
| O=c1c2nc([N+](=O)[O-])cn2ccn1Cc1ccc(F)cc1F | > 40 | > 39.8 | – | > 32 | 16 to 32 | > 50 | > 50.1 | > 100 | > 32 | > 32 | > 32 | > 32 | > 32 | > 32 | > 32 | > 100 | – |
| CC(C)NCC(O)COc1cccc2ccccc12 (stereo not given) [PROPRANOLOL] | – | – | – | – | – | – | – | – | – | – | – | – | – | – | – | – | Drug recovery [8]: 70% |
| O=c1c2nc([N+](=O)[O-])cn2ccn1Cc1ccccc1OC(F)(F)F | 6 | 6.31 | – | 8 (≈ 22.6 µM) | 1 (≈ 2.82 µM) | 8.2 | 7.94 | > 100 | > 32 | > 32 | > 32 | > 32 | > 32 | > 32 | > 32 | > 100 | Stability [9]: > 99%; Stability [10]: > 99% |
| Cc1ccc(Cn2ccn3cc([N+](=O)[O-])nc3c2=O)cc1 | – | – | > 50 | – | – | 3.4 | 3.16 | – | > 32 | > 32 | > 32 | > 32 | > 32 | > 32 | > 32 | – | Stability [9]: 97%; MIC (Clostridioides difficile): > 64 µg/mL; Stability [10]: 96%; Stability [11]: > 99%; Stability [12]: > 99% |
| O=C(NCc1ccc(OC(F)(F)F)cc1)c1ncc([N+](=O)[O-])[nH]1 | – | – | 2.2 to 4.5 | > 32 | >32 | 0.2 to 0.5 | – | – | – | – | – | – | – | – | – | – | MIC (Clostridioides difficile): 4 to 16 µg/mL (≈ 12.1 to 48.5 µM); inhibition of growth at 32 µg/mL [6]: 60 to 75% |
| NC(=O)Cn1ccn2cc([N+](=O)[O-])nc2c1=O | > 40 | > 39.8 | – | > 32 | >32 | > 50 | > 50.1 | > 100 | > 32 | > 32 | > 32 | > 32 | > 32 | > 32 | > 32 | > 100 | – |
| Cc1nc(OCc2ccc(OC(F)(F)F)cc2)c2nc([N+](=O)[O-])cn2c1C | 10 | 10 | 17 | > 32 | >32 | 8.6 | 7.94 | – | – | – | – | – | – | – | – | – | Stability [9]: 44%; IC50 (Entamoeba histolytica; read-out: pIC50 (converted)): 15.8 µM; Stability [10]: < 0.5%; Stability [11]: > 99%; Stability [12]: > 99% |
| O=C(NO)c1nc([N+](=O)[O-])cn1Cc1ccc(OC(F)(F)F)cc1 | – | – | 10 to 45 | > 32 | >32 | 2.7 to 7.5 | – | – | – | – | – | – | – | – | – | – | MIC (Clostridioides difficile): 16 to 64 µg/mL (≈ 46.2 to 185 µM); inhibition of growth at 32 µg/mL [6]: 60 to 75% |
| CC1CC(OC(=O)C(O)c2ccccc2)CC(C)(C)N1C (stereo not given) [EUCATROPINE] | – | – | – | – | – | – | – | – | – | – | – | – | – | – | – | – | Stability [11]: 21% |
| O=c1[nH]ccn2cc([N+](=O)[O-])nc12 | – | – | – | > 32 | >32 | > 25 | > 25.1 | > 100 | > 32 | > 32 | > 32 | > 32 | > 32 | > 32 | > 32 | > 100 | inhibition of growth at 40 µM [7]: 97% |
| O=[N+]([O-])c1cn2ccnc(OCc3ccccc3OC(F)(F)F)c2n1 | > 40 | > 39.8 | – | > 32 | >32 | 12 | 12.6 | > 100 | > 32 | > 32 | > 32 | > 32 | > 32 | > 32 | > 32 | > 100 | Stability [9]: 51%; Stability [10]: < 0.5% |
| CC(c1ccc(F)cc1)n1ccn2cc([N+](=O)[O-])nc2c1=O (stereo not given) | – | – | – | 4 to 6.3 (≈ 13.2 to 20.8 µM) | 0.5 (≈ 1.65 µM) | 2.1 | 2 | > 100 | > 32 | > 32 | > 32 | > 32 | > 32 | > 32 | > 32 | > 100 | inhibition of growth at 40 µM [7]: 94% |
